Compound activity (PubChem BioAssay)
Shown are actives, neighbours in structure and some others; about 2.9% of the full set was active somewhere.
CDK5 p35 inh – CDK5/p35 (human) kinase inhibition | AID 488839 | Recombinant CDK5/p35, ADP-Glo luminescence, 60 min | Q00535+Q15078 | 330,000 compounds, 0.01% hits | inhibition, % at 10 µM;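 active = highest replicate inhibition of at least 50% and at least 75% of replicates reaching 50%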;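 also: plate controls were DMSO neutral control for no effect and GW8510 at 10 µM for full effect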
Target sequence (Q00535 whole entry, looked up): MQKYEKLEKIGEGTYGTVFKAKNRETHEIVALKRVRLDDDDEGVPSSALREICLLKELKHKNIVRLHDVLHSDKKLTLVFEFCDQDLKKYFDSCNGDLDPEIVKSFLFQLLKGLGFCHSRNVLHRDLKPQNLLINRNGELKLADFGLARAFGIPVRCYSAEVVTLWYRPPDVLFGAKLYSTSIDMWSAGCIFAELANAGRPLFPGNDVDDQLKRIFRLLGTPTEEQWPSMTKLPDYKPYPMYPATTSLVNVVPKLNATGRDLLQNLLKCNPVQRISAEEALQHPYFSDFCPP
Target sequence (Q15078 whole entry, looked up): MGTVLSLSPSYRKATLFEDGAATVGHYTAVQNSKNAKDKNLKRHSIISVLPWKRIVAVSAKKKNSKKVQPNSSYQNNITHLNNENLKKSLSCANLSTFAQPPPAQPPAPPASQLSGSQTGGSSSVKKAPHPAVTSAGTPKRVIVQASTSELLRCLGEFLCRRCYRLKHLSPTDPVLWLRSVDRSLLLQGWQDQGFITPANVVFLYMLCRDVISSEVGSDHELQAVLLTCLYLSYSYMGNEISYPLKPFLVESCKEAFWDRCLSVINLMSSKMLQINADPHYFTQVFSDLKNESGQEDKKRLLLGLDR
Cneo AK release – Cryptococcus neoformans lysis via adenylate kinase release | C. neoformans lysis, adenylate kinase release luminescence, 4 h; normalised: neutral wells 0, clomiphene wells 100 | lysis activity, % at 15 µM | 360,000 compounds, 0.2% hits | AID 651654;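 active = mean lysis activity across replicates of at least 80%, whatever share of replicates individually reach that level; inactive = mean lysis activity below 80%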
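Test system: log-phase Cryptococcus neoformans yeast cells. Input: 5 × 10^6 yeast cells/mL. Medium: fresh YPD growth medium. Doses: single dose. Incubation: static 4 h at 37 °C with compound, 1 h detection. Measured by: luminescent adenylate kinase detection reagent. Read-out: signal increase indicating cell lysis. Benchmarks: Clomiphene.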
HIV Env fusion – HIV envelope-mediated fusion inhibition. 360,000 compounds, 1.1% hits. inhibition, % at 12.3 µM. HeLa-JRFL Env/CEM21 cell fusion, luciferase;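 active = mean replicate inhibition score of at least 50 and every replicate individually at or above 50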;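 also: 0% = plate neutral controls and 100% = maraviroc near 300 nM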
dFosB activator – enhances mouse delta FosB homodimer DNA binding. 340,000 compounds, 0.99% hits. P13346. activation, % at 25 µM. AID 493131. purified delta FosB, TAMRA-CDK5 oligo fluorescence polarization; percent of positive-control signal above neutral wells;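 active = mean activation above about 17%, with every replicate also reaching it, limit read from the data, passing the limit was not always enough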
GSIS activator – primary screen for activators of insulin secretion dependent on glucose, INS-1E cells, GLuc reporter luminescence. 370,000 compounds, 0.61% hits. activation, % at 16.6 µM. INS-1E GLuc reporter insulin secretion, 2-3 h;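 active = lowest replicate activation of at least 40%, so every replicate reaches that level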;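 also: 0% = median of neutral control wells and 100% = median of IBMX positive control wells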
PAX8 inh HTS – inhibitors of PAX8 transcriptional activity in RMG-I cells. inhibition, % at 12.6 µM. 360,000 compounds, 1.2% hits. RMG-I TPO-luciferase reporter, SteadyGlo, 24 h. AID 652154;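 active = mean replicate inhibition at least 60% with every replicate also reaching 60%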;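 also: luciferase light reporting Pax8 driven TPO promoter activity; plate controls were median of neutral control wells for no effect and mitoxantrone controls for full effect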
An asterisk follows results filed as active; x = no result shown; [ ] = dose if it differs, or a comment.

SMILES	CDK5 p35 inh	Cneo AK release	HIV Env fusion	dFosB activator	GSIS activator	PAX8 inh HTS
CCOC(=O)C1=C(C)N=c2s/c(=C\c3ccc(O)c([N+](=O)[O-])c3)c(=O)n2C1c1ccccc1OC (stereo not given)	-3.4	-2.2	3.5	-13.8	9.5	-7.5
O=C(NNC(=O)c1cc2ccccc2cc1O)Nc1ccc(Br)cc1	0.9	-0.3	8.3	15.0	28.0	1.8
COc1cccc(CN2[C@@H]3CN(C(=O)c4cccnc4)c4ccccc4[C@@H]3[C@@H]2CO)c1	x	45.6	x	x	9.3	15.9
CN(C)CCNc1ncnc2oc(-c3ccccc3)c(-c3ccccc3)c12	-1.6	1.2	2.0	6.3	53.3*	2.7
O=C(/C=C/c1ccccc1[N+](=O)[O-])c1ccccc1Br	2.8	4.1	2.9	-10.9	-17.1	77.6*
COc1ccc(-n2nc3c(N4CCC(C(=O)NCCc5ccccc5C)CC4)nnc(C)c3c2C)cc1	-0.8	-0.1	x	-0.9	x	x
CCCC(=O)Nc1ccc2c(c1)OC[C@H](C)N(CCC(F)(F)F)C[C@H](C)[C@H](OC)CN(C)C2=O	x	-0.6	28.6[16.7 µM]	x	-3.4	-5.2
COc1ccccc1OC(=O)CCN1c2ccccc2Sc2ccccc21	0.0	x	x	-5.0	-30.8	-13.1
CCCN(C)C[C@H]1OCCCC[C@H](C)Oc2ccc(NS(=O)(=O)c3ccc(F)cc3)cc2C(=O)N([C@@H](C)CO)C[C@@H]1C	x	5.4	-13.6[16.7 µM]	x	3.2	69.2*
COc1cccc(C2NC(c3cccc(OC)c3O)C(C)C(=O)C2C)c1O (stereo not given)	-0.5	0.9	x	-3.6	-35.4	x
O=CNc1cc(-c2ccsc2)cn2c(-c3ccccc3)cnc12	x	145.5*	-32.6	x	20.5	-26.6
CNC[C@H]1Oc2c(NC(=O)Nc3cccc4ccccc34)cccc2C(=O)N([C@H](C)CO)C[C@@H]1C	x	-13.3	0.2[16.7 µM]	x	-6.9	34.0
CC(C)NC(=O)Nc1ccc2c(c1)C(=O)N([C@@H](C)CO)C[C@H](C)[C@@H](CN(C)Cc1ccncc1)OCCCC[C@@H](C)O2	x	-0.8	3.0[16.7 µM]	x	13.1	-13.8
COc1ccccc1CNC(=O)C[C@@H]1CC[C@@H]2[C@H](COC[C@@H](O)CN2Cc2ccccc2)O1	x	109.3*	x	x	-4.2	x
CC(NCC(O)COc1ccc2ccccc2c1)c1ccccc1 (stereo not given)	-2.5	0.8	64.7*	-0.9	-30.6	-0.3
Cc1nc(CN(C)c2ncnc3ccc(-c4ccc5c(c4)OCO5)cc23)cs1	x	-2.1	-20.0	x	-20.0	65.8*
Cc1cccc(C(=O)O/N=C(\N)c2ccccn2)c1	9.2	-8.8	31.2	-1.4	-3.5	84.3*
O=C(Nc1ccc(Cl)cc1)/C(=C/c1cccc(O)c1)c1nc2ccccc2s1	-0.1	x	-183.5	6.5	-15.2	98.4*
CN(Cc1ccc(Cl)cc1Cl)C(=O)c1cccc(S(=O)(=O)N2CCN(c3ccccc3)CC2)c1	-1.4	1.0	89.9*	-10.4	-14.2	49.5
C[C@@H]1CN([C@H](C)CO)S(=O)(=O)c2ccc(C#Cc3ccncc3)cc2O[C@H]1CN(C)C(=O)Nc1ccc2c(c1)OCO2	x	-1.2	x	x	-3.6	90.8*
Cc1ccccc1-c1cnc2c(c1)C(=O)N([C@H](C)CO)C[C@H](C)[C@@H](CN(C)CC1CCOCC1)O2	x	47.5	1.6[16.7 µM]	x	17.7	x
C[C@H](CO)N1C[C@H](C)[C@H](CN(C)C(=O)Nc2ccc3c(c2)OCO3)Oc2ncc(C#CC(C)(C)O)cc2C1=O	x	113.0*	2.3[16.7 µM]	x	0.3	x
CCN(c1ccccc1)c1nc(Cl)nc2c1cnn2C	1.8	-0.1	10.2	-7.7	45.6*	-22.8
O=C(C[C@@H]1C[C@H]2c3cc(NC(=O)Nc4ccc(C(F)(F)F)cc4)ccc3O[C@H]2[C@H](CO)O1)NC1CCCCC1	x	-0.6	-8.3[16.7 µM]	x	-5.2	66.9*
Cc1ccc(S(=O)(=O)Nc2ccc3c(c2)C(=O)N([C@@H](C)CO)C[C@@H](C)[C@@H](CN(C)S(=O)(=O)c2ccc(Cl)cc2)OCCCC[C@@H](C)O3)cc1	x	-0.3	14.3[16.7 µM]	x	7.6	82.6*
CC1(C(=O)NCc2cccc3ccccc23)CCN1Cc1ccc2ccccc2c1 (stereo not given)	x	-0.9	20.2	x	-20.1	4.8
CO[C@H]1CN(C)C(=O)c2cc(NC(=O)c3ccccc3F)ccc2OC[C@H](C)N(C(C)=O)C[C@H]1C	x	95.2*	3.9[16.7 µM]	x	8.1	-34.4
